Source: ChEMBL document CHEMBL4373712, “Bioactivatable Pseudotripeptidization of Cyclic Dipeptides To Increase the Affinity toward Oligopeptide Transporter 1 for Enhanced Oral Absorption: An Application to Cyclo(l-Hyp-l-Ser) (JBP485)” (J Med Chem, 2019)
Calls of active or inactive are those of the source. The rule behind the calls is not given here.

Columns and labels:
Rattus norvegicus [1] = assay: (§1) Anti-hepatitis activity in ANIT-induced Sprague-Dawley rat model of liver injury assessed as reduction in serum aspartate aminotransferase level at 6.25 to 12.5 mg/kg, ip administered 30 mins prior to ANIT challenge and subsequent dosing at 8, 22, 32, and 46 hrs post ANIT challenge and measured 48 hrs post ANIT challenge; format: functional, organism-based
Summary of the method: (§2)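 ANIT (50 mg/kg ip, olive oil) cholestatic liver injury in male SD rats, 6 per group. Oral or ip dosing (UDCA 100 mg/kg po in CMC-Na) at 30 min before and 8, 22, 32 and 46 h after ANIT. Serum collected at 48 h from the abdominal aorta; ALT and AST activities measured with kits.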

Rattus norvegicus [2] = assay: as §1, with “25” for “12.5”, “po” for “ip”; format: functional, organism-based; summary of the method: as §2
Rattus norvegicus [3] = assay: (§3) Anti-hepatitis activity in ANIT-induced Sprague-Dawley rat model of liver injury assessed as reduction in hepatocellular edema at 6.25 to 25 mg/kg, po administered 30 mins prior to ANIT challenge and subsequent dosing at 8, 22, 32, and 46 hrs post ANIT challenge and measured 48 hrs post ANIT challenge by H and E staining-based assay; format: functional, organism-based
Summary of the method: (§4)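 ANIT 50 mg/kg ip liver-injury model in male SD rats, 6 per group. Oral or ip treatment at 30 min before and 8, 22, 32 and 46 h after ANIT. Liver excised at 48 h, fixed in 4% formalin, stained with H&E, and examined microscopically for hepatocellular edema and necrosis.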

[4] = Terminal half life in Sprague-Dawley rat assessed as JBP485 level at 12 mg/kg, po by LC-MS/MS analysis; format: ADME, organism-based; settings: in vivo
Summary of the method: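 Male SD rats (200–250 g) fasted 12 h, given JBP485 or prodrug (calculated as JBP485) orally at 12 or 100 mg/kg. Jugular blood sampled 0.083–10 h, plasma JBP485 by UPLC-MS/MS; n=6.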

Rattus norvegicus [5] = assay: as §3, with “liver necrosis” for “hepatocellular edema”; format: functional, organism-based; summary of the method: as §4
[6] = biological target: T1, Solute carrier family 15 member 1 (Homo sapiens, UniProt P46059); assay: Substrate activity at PEPT1 in human Caco2 cells assessed as inhibition of Gly-Sar uptake by LC-MS/MS analysis; format: cell-based
T1 sequence (P46059 whole entry): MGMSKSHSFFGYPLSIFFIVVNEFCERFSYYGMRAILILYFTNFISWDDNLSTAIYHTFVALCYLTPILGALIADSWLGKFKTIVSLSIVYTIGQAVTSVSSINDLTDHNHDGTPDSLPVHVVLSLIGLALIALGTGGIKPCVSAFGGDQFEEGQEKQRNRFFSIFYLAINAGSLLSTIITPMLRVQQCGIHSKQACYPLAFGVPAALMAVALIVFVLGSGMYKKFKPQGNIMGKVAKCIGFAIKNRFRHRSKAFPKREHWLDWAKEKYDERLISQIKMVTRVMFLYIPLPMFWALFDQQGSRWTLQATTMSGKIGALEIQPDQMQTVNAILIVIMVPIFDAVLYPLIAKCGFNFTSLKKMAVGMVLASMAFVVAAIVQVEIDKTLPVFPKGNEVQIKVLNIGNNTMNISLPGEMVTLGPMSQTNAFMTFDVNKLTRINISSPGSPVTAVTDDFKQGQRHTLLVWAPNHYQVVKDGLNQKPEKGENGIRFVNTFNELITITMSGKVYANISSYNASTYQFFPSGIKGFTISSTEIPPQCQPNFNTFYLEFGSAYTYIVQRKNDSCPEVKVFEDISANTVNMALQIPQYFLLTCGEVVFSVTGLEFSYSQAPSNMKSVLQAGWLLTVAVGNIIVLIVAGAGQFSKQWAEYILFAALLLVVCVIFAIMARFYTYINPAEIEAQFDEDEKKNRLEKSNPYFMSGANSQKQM
Summary of the method: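 Caco-2 cells with 0.5 mM Gly-Sar probe substrate and competitor at 0.5–50 mM. IC50 by nonlinear fitting; n=3.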

[7] = Cmax in Beagle dog at 12 mg/kg, po by UPLC-MS/MS analysis; format: ADME, organism-based, Canis lupus familiaris; set-up: dose 12 mg/kg, route oral; settings: in vivo
Summary of the method: (§5)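 Male beagle dogs, 2 years old, 8-10 kg, n=6. Single oral dose of 12 mg/kg (prodrug dosed as JBP485 equivalent) given in aqueous solution. Jugular venipuncture blood taken at 0.167-8 h into sodium heparin tubes. Plasma JBP485 measured by UPLC-MS/MS; AUC0-t and Cmax from the concentration-time profiles.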

[8] = biological target: T2, Solute carrier family 15 member 1 (Rattus norvegicus, UniProt P51574); assay: Ratio of test compound effect to JBP485 effect for substrate activity at PEPT1 in Sprague-Dawley rat jejunum assessed as effective permeability; format: ADME, tissue-based
T2 sequence (P51574 whole entry): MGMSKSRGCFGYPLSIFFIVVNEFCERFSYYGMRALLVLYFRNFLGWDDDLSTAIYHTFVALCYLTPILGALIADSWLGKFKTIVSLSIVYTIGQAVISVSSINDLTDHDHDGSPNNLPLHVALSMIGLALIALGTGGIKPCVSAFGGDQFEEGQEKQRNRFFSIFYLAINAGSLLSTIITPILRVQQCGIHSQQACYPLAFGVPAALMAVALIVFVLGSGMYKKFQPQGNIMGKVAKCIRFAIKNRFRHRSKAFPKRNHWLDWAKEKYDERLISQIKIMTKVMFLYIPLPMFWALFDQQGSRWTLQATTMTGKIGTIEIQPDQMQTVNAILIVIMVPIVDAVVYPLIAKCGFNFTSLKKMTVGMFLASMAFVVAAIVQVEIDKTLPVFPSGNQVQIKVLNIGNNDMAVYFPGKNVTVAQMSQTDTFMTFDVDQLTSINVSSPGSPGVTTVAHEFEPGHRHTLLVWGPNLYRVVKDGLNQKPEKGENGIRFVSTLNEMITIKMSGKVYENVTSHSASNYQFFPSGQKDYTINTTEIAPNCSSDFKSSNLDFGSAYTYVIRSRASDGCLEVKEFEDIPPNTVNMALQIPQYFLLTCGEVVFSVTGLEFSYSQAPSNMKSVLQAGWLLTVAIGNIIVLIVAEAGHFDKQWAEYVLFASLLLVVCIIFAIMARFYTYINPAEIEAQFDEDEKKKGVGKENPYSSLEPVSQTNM
Summary of the method: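 In situ single-pass jejunal perfusion in fasted (12 h) male SD rats anaesthetised with urethane 1.5 g/kg i.p. About 10 cm of jejunum was perfused at 0.2 mL/min with pH 6.0 HEPES buffer containing 5 mM compound. Outflow was collected 15–120 min after steady state and assayed by HPLC. Peff was calculated from outlet/inlet concentration and volume ratios and segment radius and length.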

[9] = Tmax in Beagle dog assessed as JBP485 level at 12 mg/kg equiv of JBP485 administered orally by UPLC-MS/MS analysis; format: ADME, organism-based, Canis lupus familiaris; settings: in vivo, po
Summary of the method: (§6)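 Male beagle dogs, 2 years old, 8–10 kg, dosed orally at 12 mg/kg (prodrug calculated as JBP485) in aqueous solution. Jugular blood taken 0.167–8 h into heparin, centrifuged, plasma JBP485 by UPLC-MS/MS; n=6.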

[10] = Terminal half life in Beagle dog assessed as JBP485 level at 12 mg/kg equiv of JBP485 administered orally by UPLC-MS/MS analysis; format: ADME, organism-based, Canis lupus familiaris; settings: in vivo, po; summary of the method: as §6
[11] = AUC (0 to t) in Beagle dog assessed as JBP485 level at 12 mg/kg equiv of JBP485 administered orally by UPLC-MS/MS analysis; format: ADME, organism-based, Canis lupus familiaris; settings: in vivo, po; summary of the method: as §5

SMILES | Activity (Rattus norvegicus [1]) | Activity (Rattus norvegicus [2]) | Activity (Rattus norvegicus [3]) | beta t1/2 [4] | Activity (Rattus norvegicus [5]) | Ki [6] | Cmax [7] | Ratio [8] | Tmax [9] | beta t1/2 [10] | AUCt [11]
O=C1N[C@@H](CO)C(=O)N2C[C@H](O)C[C@@H]12 | Active | Active | Active | 2.12 h | Active | 36 mM | 26.65 nM/ml |  |  |  | 
CC(C)[C@H](N)C(=O)OC[C@@H]1NC(=O)[C@@H]2C[C@@H](O)CN2C1=O |  |  |  |  |  |  |  | 6.03 | 0.58 h | 1.68 h | 233.25 nM/ml.hr
